Measured values published in ChEMBL document CHEMBL1134964, “Heterocyclic benzazole derivatives with antimycobacterial in vitro activity” (2002).
≈ marks a conversion by molar mass, not a printed value.

Assays:
Format in all cases: functional
Mycobacterium avium [1] = test: In vitro inhibition of Mycobacterium Avium growth after 14 days culture.; conditions: 336 h
How it was run: (§1)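 Micromethod broth MIC. Compounds tested at 500, 250, 125, 32, 16, 8, 4 and 2, plus one intermediate level between 125 and 32. Plates incubated at 37 C and read at 7, 14 and 21 days. MIC is the lowest concentration at which growth of the mycobacteria was inhibited. MIC could not be set where solubility in the test medium was limited.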

Mycobacterium avium [2] = test: In vitro inhibition of Mycobacterium Avium (My 330/88) growth after 21 days culture.; conditions: 504 h; how it was run: as §1
Mycobacterium kansasii [3] = test: In vitro inhibition of Mycobacterium Kansasi (My 6 509/96) growth after 14 days culture.; conditions: 336 h
Mycobacterium kansasii [4] = test: In vitro inhibition of Mycobacterium Kansasi (My 6 509/96) growth after 21 days culture.; conditions: 504 h
Mycobacterium kansasii [5] = test: In vitro inhibition of Mycobacterium Kansasi (My 6 509/96) growth after 7 days culture.; conditions: 168 h
[6] = test system: Mycobacterium tuberculosis; test: In vitro inhibition of Mycobacterium Tuberculosis (My 331/88) growth after 14 days culture.; conditions: 336 h; how it was run: as §1
[7] = test system: Mycobacterium tuberculosis; test: In vitro inhibition of Mycobacterium Tuberculosis (My 331/88) growth after 21 days culture.; conditions: 504 h; how it was run: as §1
Mycobacterium kansasii [8] = test: In vitro inhibition of Mycobacterium Kansasi (My 235/80) growth after 14 days culture.; conditions: 336 h
Mycobacterium kansasii [9] = test: In vitro inhibition of Mycobacterium Kansasi (My 235/80) growth after 21 days culture.; conditions: 504 h
Mycobacterium kansasii [10] = test: In vitro inhibition of Mycobacterium Kansasi (My 235/80) growth after 7 days culture.; conditions: 168 h
Mycobacterium avium [11] = test: In vitro minimum inhibitory concentration the compound for anti-mycobacterial activity was determined against Mycobacterium avium (My 330/88) by micromethod after 14 days of incubation; conditions: 336 h; how it was run: as §1
Mycobacterium avium [12] = test: In vitro minimum inhibitory concentration the compound for anti-mycobacterial activity was determined against Mycobacterium avium (My 330/88) by micromethod after 21 days of incubation; conditions: 504 h; how it was run: as §1
Mycobacterium kansasii [13] = test: In vitro minimum inhibitory concentration the compound for anti-mycobacterial activity was determined against Mycobacterium kansasii (My 235/80) by micromethod after 14 days of incubation; conditions: 336 h
Mycobacterium kansasii [14] = test: In vitro minimum inhibitory concentration the compound for anti-mycobacterial activity was determined against Mycobacterium kansasii (My 235/80) by micromethod after 21 days of incubation; conditions: 504 h
Mycobacterium kansasii [15] = test: In vitro minimum inhibitory concentration the compound for anti-mycobacterial activity was determined against Mycobacterium kansasii (My 6 509/96) by micromethod after 14 days of incubation; conditions: 336 h
Mycobacterium kansasii [16] = test: In vitro minimum inhibitory concentration the compound for anti-mycobacterial activity was determined against Mycobacterium kansasii (My 6 509/96) by micromethod after 21 days of incubation; conditions: 504 h
Mycobacterium kansasii [17] = test: In vitro minimum inhibitory concentration the compound for anti-mycobacterial activity was determined against Mycobacterium kansasii (My 6 509/96) by micromethod after 7 days of incubation; conditions: 168 h
HeLa = test: The compound was tested for cytotoxicity against HeLa cells.; conditions: Homo sapiens
[18] = Ratio of cytotoxicity to minimum inhibitory concentration of Mycobacterium tuberculosis My 331/88 was evaluated

SMILES: Sc1nc2ccccc2o1
- MIC (Mycobacterium avium [1]): 250 µM (≈ 37.8 µg/mL)
- MIC (Mycobacterium avium [2]): 500 µM (≈ 75.6 µg/mL)
- MIC (Mycobacterium kansasii [3]): 500 µM (≈ 75.6 µg/mL)
- MIC (Mycobacterium kansasii [4]): 1000 µM (≈ 151 µg/mL)
- MIC (Mycobacterium kansasii [5]): 250 µM (≈ 37.8 µg/mL)
- MIC [6]: 500 µM (≈ 75.6 µg/mL)
- MIC [7]: 500 µM (≈ 75.6 µg/mL)
- MIC (Mycobacterium kansasii [8]): 1000 µM (≈ 151 µg/mL)
- MIC (Mycobacterium kansasii [9]): 1000 µM (≈ 151 µg/mL)
- MIC (Mycobacterium kansasii [10]): 500 µM (≈ 75.6 µg/mL)

SMILES: O=[N+]([O-])c1cccc(CSc2nc3ccccc3o2)c1
- MIC (Mycobacterium avium [1]): > 32 µM
- MIC (Mycobacterium avium [2]): > 62 µM
- MIC (Mycobacterium kansasii [3]): 32 µM (≈ 9.16 µg/mL)
- MIC (Mycobacterium kansasii [4]): > 32 µM
- MIC (Mycobacterium kansasii [5]): 32 µM (≈ 9.16 µg/mL)
- MIC [6]: > 62 µM
- MIC [7]: 125 µM (≈ 35.8 µg/mL)
- MIC (Mycobacterium kansasii [8]): > 32 µM
- MIC (Mycobacterium kansasii [9]): > 32 µM
- MIC (Mycobacterium kansasii [10]): 32 µM (≈ 9.16 µg/mL)

SMILES: O=[N+]([O-])c1cccc(CSc2nc3ccccc3s2)c1
- MIC (Mycobacterium avium [1]): 62 µM (≈ 18.7 µg/mL)
- MIC (Mycobacterium avium [2]): 62 µM (≈ 18.7 µg/mL)
- MIC (Mycobacterium kansasii [3]): 62 µM (≈ 18.7 µg/mL)
- MIC (Mycobacterium kansasii [4]): > 62 µM
- MIC (Mycobacterium kansasii [5]): 32 µM (≈ 9.68 µg/mL)
- MIC [6]: > 62 µM
- MIC [7]: > 125 µM
- MIC (Mycobacterium kansasii [8]): > 125 µM
- MIC (Mycobacterium kansasii [9]): > 125 µM
- MIC (Mycobacterium kansasii [10]): 62 µM (≈ 18.7 µg/mL)

SMILES: c1ccc(CSc2nc3ccccc3s2)cc1
- MIC (Mycobacterium avium [11]): 32 µM (≈ 8.24 µg/mL)
- MIC (Mycobacterium avium [12]): 62 µM (≈ 16 µg/mL)
- MIC [6]: 250 µM (≈ 64.3 µg/mL)
- MIC [7]: 500 µM (≈ 129 µg/mL)
- MIC (Mycobacterium kansasii [13]): 500 µM (≈ 129 µg/mL)
- MIC (Mycobacterium kansasii [14]): > 500 µM
- MIC (Mycobacterium kansasii [15]): 125 µM (≈ 32.2 µg/mL)
- MIC (Mycobacterium kansasii [16]): 250 µM (≈ 64.3 µg/mL)
- MIC (Mycobacterium kansasii [17]): 62 µM (≈ 16 µg/mL)
- MIC (Mycobacterium kansasii [10]): 62 µM (≈ 16 µg/mL)

SMILES: O=[N+]([O-])c1cc(CSc2nc3ccccc3s2)cc([N+](=O)[O-])c1
- CC50 (HeLa): > 144 µM
- MIC (Mycobacterium avium [1]): 62 µM (≈ 21.5 µg/mL)
- MIC (Mycobacterium avium [2]): 62 µM (≈ 21.5 µg/mL)
- MIC (Mycobacterium kansasii [3]): 32 µM (≈ 11.1 µg/mL)
- MIC (Mycobacterium kansasii [4]): > 62 µM
- MIC [6]: 2 µM (≈ 0.695 µg/mL)
- MIC [7]: 2 µM (≈ 0.695 µg/mL)
- MIC (Mycobacterium kansasii [8]): 16 µM (≈ 5.56 µg/mL)
- MIC (Mycobacterium kansasii [9]): > 62 µM
- MIC (Mycobacterium kansasii [10]): 16 µM (≈ 5.56 µg/mL)
- Safety index [18]: >72

SMILES: N#Cc1cccc(CSc2nc3ccccc3o2)c1
- MIC (Mycobacterium avium [1]): 62 µM (≈ 16.5 µg/mL)
- MIC (Mycobacterium avium [2]): 62 µM (≈ 16.5 µg/mL)
- MIC (Mycobacterium kansasii [3]): 62 µM (≈ 16.5 µg/mL)
- MIC (Mycobacterium kansasii [4]): 62 µM (≈ 16.5 µg/mL)
- MIC (Mycobacterium kansasii [5]): 32 µM (≈ 8.52 µg/mL)
- MIC [6]: 125 µM (≈ 33.3 µg/mL)
- MIC [7]: 125 µM (≈ 33.3 µg/mL)
- MIC (Mycobacterium kansasii [8]): 62 µM (≈ 16.5 µg/mL)
- MIC (Mycobacterium kansasii [9]): 125 µM (≈ 33.3 µg/mL)
- MIC (Mycobacterium kansasii [10]): 32 µM (≈ 8.52 µg/mL)

SMILES: N#Cc1cccc(CSc2nc3ccccc3s2)c1
- MIC (Mycobacterium avium [1]): 32 µM (≈ 9.04 µg/mL)
- MIC (Mycobacterium avium [2]): 62 µM (≈ 17.5 µg/mL)
- MIC (Mycobacterium kansasii [3]): 62 µM (≈ 17.5 µg/mL)
- MIC (Mycobacterium kansasii [4]): 125 µM (≈ 35.3 µg/mL)
- MIC (Mycobacterium kansasii [5]): 32 µM (≈ 9.04 µg/mL)
- MIC [6]: 62 µM (≈ 17.5 µg/mL)
- MIC [7]: 250 µM (≈ 70.6 µg/mL)
- MIC (Mycobacterium kansasii [8]): 250 µM (≈ 70.6 µg/mL)
- MIC (Mycobacterium kansasii [9]): 500 µM (≈ 141 µg/mL)
- MIC (Mycobacterium kansasii [10]): 125 µM (≈ 35.3 µg/mL)

SMILES: O=[N+]([O-])c1ccccc1CSc1nc2ccccc2s1
- MIC (Mycobacterium avium [1]): 125 µM (≈ 37.8 µg/mL)
- MIC (Mycobacterium avium [2]): > 250 µM
- MIC (Mycobacterium kansasii [3]): 32 µM (≈ 9.68 µg/mL)
- MIC (Mycobacterium kansasii [4]): 125 µM (≈ 37.8 µg/mL)
- MIC [6]: 125 µM (≈ 37.8 µg/mL)
- MIC [7]: 500 µM (≈ 151 µg/mL)
- MIC (Mycobacterium kansasii [14]): 500 µM (≈ 151 µg/mL)
- MIC (Mycobacterium kansasii [17]): 32 µM (≈ 9.68 µg/mL)
- MIC (Mycobacterium kansasii [8]): 125 µM (≈ 37.8 µg/mL)
- MIC (Mycobacterium kansasii [10]): 62 µM (≈ 18.7 µg/mL)

SMILES: O=[N+]([O-])c1ccc(CSc2nc3ccccc3o2)cc1
- MIC (Mycobacterium avium [1]): > 32 µM
- MIC (Mycobacterium avium [2]): > 62 µM
- MIC (Mycobacterium kansasii [3]): 32 µM (≈ 9.16 µg/mL)
- MIC (Mycobacterium kansasii [4]): > 32 µM
- MIC (Mycobacterium kansasii [5]): 32 µM (≈ 9.16 µg/mL)
- MIC [6]: > 62 µM
- MIC [7]: > 125 µM
- MIC (Mycobacterium kansasii [8]): 32 µM (≈ 9.16 µg/mL)
- MIC (Mycobacterium kansasii [9]): > 62 µM
- MIC (Mycobacterium kansasii [10]): 32 µM (≈ 9.16 µg/mL)

SMILES: O=[N+]([O-])c1cc(CSc2nc3ccccc3o2)cc([N+](=O)[O-])c1
- CC50 (HeLa): > 151 µM
- MIC (Mycobacterium avium [1]): > 16 µM
- MIC (Mycobacterium avium [2]): > 32 µM
- MIC (Mycobacterium kansasii [3]): 8 µM (≈ 2.65 µg/mL)
- MIC (Mycobacterium kansasii [4]): 8 µM (≈ 2.65 µg/mL)
- MIC (Mycobacterium kansasii [5]): 4 µM (≈ 1.33 µg/mL)
- MIC [6]: 8 µM (≈ 2.65 µg/mL)
- MIC [7]: 8 µM (≈ 2.65 µg/mL)
- MIC (Mycobacterium kansasii [8]): 4 µM (≈ 1.33 µg/mL)
- MIC (Mycobacterium kansasii [9]): 4 µM (≈ 1.33 µg/mL)
- MIC (Mycobacterium kansasii [10]): 2 µM (≈ 0.663 µg/mL)
- Safety index [18]: >18.9

SMILES: Sc1nc2ccccc2s1 [2-MERCAPTOBENZOTHIAZOLE]
- MIC (Mycobacterium avium [11]): > 62 µM
- MIC (Mycobacterium avium [12]): > 62 µM
- MIC [6]: 62 µM (≈ 10.4 µg/mL)
- MIC [7]: 62 µM (≈ 10.4 µg/mL)
- MIC (Mycobacterium kansasii [13]): 125 µM (≈ 20.9 µg/mL)
- MIC (Mycobacterium kansasii [14]): > 125 µM
- MIC (Mycobacterium kansasii [15]): > 62 µM
- MIC (Mycobacterium kansasii [16]): > 62 µM
- MIC (Mycobacterium kansasii [17]): 62 µM (≈ 10.4 µg/mL)
- MIC (Mycobacterium kansasii [10]): 62 µM (≈ 10.4 µg/mL)

SMILES: NNC(=O)c1ccncc1 [ISONIAZID]
- MIC (Mycobacterium avium [1]): > 250 µM
- MIC (Mycobacterium avium [2]): > 250 µM
- MIC (Mycobacterium kansasii [3]): 2 µM (≈ 0.274 µg/mL)
- MIC (Mycobacterium kansasii [4]): 4 µM (≈ 0.549 µg/mL)
- MIC (Mycobacterium kansasii [5]): 2 µM (≈ 0.274 µg/mL)
- MIC [6]: 0.5 µM (≈ 0.0686 µg/mL)
- MIC [7]: 1 µM (≈ 0.137 µg/mL)
- MIC (Mycobacterium kansasii [8]): > 250 µM
- MIC (Mycobacterium kansasii [9]): > 250 µM
- MIC (Mycobacterium kansasii [10]): > 250 µM
